# “Also recorded” adds a separate entry of the source.
# Assays:
# Assay type in all cases: in vivo, human
# tumour glucose uptake = experiment: Metabolic response by FDG-PET; conditions: day 35
# Summary of the method: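 FDG-PET was done at screening in solid-tumour patients with RECIST-measurable lesions and in all lymphoma patients. Percentage change in SUVmax from baseline was calculated. Metabolic response was defined as an SUVmax decrease >25% per EORTC criteria.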
# [1] = test system: advanced solid tumours or lymphomas; experiment: Tumour response by RECIST v1.0
# Summary of the method: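 Patients got a single oral dose on day 1, then continuous twice-daily dosing until disease progression or unmanageable toxicity. Baseline RECIST assessment used CT or MRI of chest, abdomen and pelvis before treatment, repeated every 8 weeks.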
# [2] = Phase I dose-escalation safety and tolerability: adverse events, DLTs, MTD
# Summary of the method: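 Multicentre, open-label, dose-escalation study. A single oral dose on day 1 was followed one week later by continuous twice-daily dosing, starting at 10 mg. The first three cohorts got solution, later cohorts tablets. AEs were graded by CTC v3.0 from consent to 30 days after stopping. DLT: a CTC grade 3 AE, or a laboratory abnormality with clinical signs, within 42 days (extended from 35). MTD: last dose below the non-tolerated dose.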
# [3] = 10 mg BID solution (n=5), CTCAE grade 1–2
# [4] = 10 mg BID solution (n=5), CTCAE grade ⩾3
# [5] = 20 mg BID solution (n=3), CTCAE grade 1–2
# [6] = 20 mg BID solution (n=3), CTCAE grade ⩾3
# [7] = 40 mg BID solution (n=6), CTCAE grade 1–2
# [8] = 40 mg BID solution (n=6), CTCAE grade ⩾3
# [9] = 40 mg BID tablet (n=7), CTCAE grade 1–2
# [10] = 40 mg BID tablet (n=7), CTCAE grade ⩾3
# [11] = 60 mg BID tablet (n=7), CTCAE grade 1–2
structure (smiles),measurement,setting,value
COc1ccc(-c2ccc3c(N4CCOC[C@@H]4C)nc(N4CCOC[C@@H]4C)nc3n2)cc1CO [AZD8055],Patients with partial metabolic response by FDG-PET (decrease in SUVmax>25%),tumour glucose uptake; 40 mg tablet BID,2/5
same,Patients with partial metabolic response by FDG-PET (decrease in SUVmax>25%),tumour glucose uptake; 60 mg BID,2/5
same,Patients with partial metabolic response by FDG-PET (decrease in SUVmax>25%),tumour glucose uptake; 90 mg BID,1/7
same,Patients with partial metabolic response by FDG-PET (decrease in SUVmax>25%),tumour glucose uptake; 120 mg BID,3/9
same,Patients with stable disease for ⩾4 months,[1]; 10 mg BID,1/5
same,Patients with stable disease for ⩾4 months,[1]; 60 mg BID,1/7
same,Patients with stable disease for ⩾4 months,[1]; 90 mg BID,1/11
same,Patients with stable disease for ⩾4 months,[1]; all cohorts,Seven
same,RECIST complete or partial responses,[1]; all cohorts,no RECIST responses were seen; also recorded: No complete or partial responses were observed
same,"Duration of stable disease, range",[1]; seven patients with stable disease for ⩾4 months,115 to 398 days
same,"Fatigue: patients with AZD8055-related AE, n (%)",[2]; [3],1 (20) %
same,"Hyperglycaemia: patients with AZD8055-related AE, n (%)",[2]; [3],0%
same,"Increased ALT: patients with AZD8055-related AE, n (%)",[2]; [3],1 (20) %
same,"Increased AST: patients with AZD8055-related AE, n (%)",[2]; [3],1 (20) %
same,"Increased GGT: patients with AZD8055-related AE, n (%)",[2]; [3],0%
same,"Nausea: patients with AZD8055-related AE, n (%)",[2]; [3],2 (40) %
same,"Stomatitis: patients with AZD8055-related AE, n (%)",[2]; [3],0%
same,"Fatigue: patients with AZD8055-related AE, n (%)",[2]; [4],0%
same,"Hyperglycaemia: patients with AZD8055-related AE, n (%)",[2]; [4],0%
same,"Increased ALT: patients with AZD8055-related AE, n (%)",[2]; [4],0%
same,"Increased AST: patients with AZD8055-related AE, n (%)",[2]; [4],0%
same,"Increased GGT: patients with AZD8055-related AE, n (%)",[2]; [4],0%
same,"Nausea: patients with AZD8055-related AE, n (%)",[2]; [4],0%
same,"Stomatitis: patients with AZD8055-related AE, n (%)",[2]; [4],0%
same,"Fatigue: patients with AZD8055-related AE, n (%)",[2]; [5],0%
same,"Hyperglycaemia: patients with AZD8055-related AE, n (%)",[2]; [5],0%
same,"Increased ALT: patients with AZD8055-related AE, n (%)",[2]; [5],0%
same,"Increased AST: patients with AZD8055-related AE, n (%)",[2]; [5],0%
same,"Increased GGT: patients with AZD8055-related AE, n (%)",[2]; [5],0%
same,"Nausea: patients with AZD8055-related AE, n (%)",[2]; [5],1 (33) %
same,"Stomatitis: patients with AZD8055-related AE, n (%)",[2]; [5],1 (33) %
same,"Fatigue: patients with AZD8055-related AE, n (%)",[2]; [6],0%
same,"Hyperglycaemia: patients with AZD8055-related AE, n (%)",[2]; [6],0%
same,"Increased ALT: patients with AZD8055-related AE, n (%)",[2]; [6],1 (33) %
same,"Increased AST: patients with AZD8055-related AE, n (%)",[2]; [6],1 (33) %
same,"Increased GGT: patients with AZD8055-related AE, n (%)",[2]; [6],0%
same,"Nausea: patients with AZD8055-related AE, n (%)",[2]; [6],0%
same,"Stomatitis: patients with AZD8055-related AE, n (%)",[2]; [6],0%
same,Patients with DLT (grade 3 rise in transaminases),[2]; 40 mg BID solution,1
same,"Fatigue: patients with AZD8055-related AE, n (%)",[2]; [7],2 (33) %
same,"Hyperglycaemia: patients with AZD8055-related AE, n (%)",[2]; [7],0%
same,"Increased ALT: patients with AZD8055-related AE, n (%)",[2]; [7],0%
same,"Increased AST: patients with AZD8055-related AE, n (%)",[2]; [7],0%
same,"Increased GGT: patients with AZD8055-related AE, n (%)",[2]; [7],1 (17) %
same,"Nausea: patients with AZD8055-related AE, n (%)",[2]; [7],0%
same,"Stomatitis: patients with AZD8055-related AE, n (%)",[2]; [7],1 (17) %
same,"Fatigue: patients with AZD8055-related AE, n (%)",[2]; [8],0%
same,"Hyperglycaemia: patients with AZD8055-related AE, n (%)",[2]; [8],0%
same,"Increased ALT: patients with AZD8055-related AE, n (%)",[2]; [8],1 (17) %
same,"Increased AST: patients with AZD8055-related AE, n (%)",[2]; [8],1 (17) %
same,"Increased GGT: patients with AZD8055-related AE, n (%)",[2]; [8],0%
same,"Nausea: patients with AZD8055-related AE, n (%)",[2]; [8],0%
same,"Stomatitis: patients with AZD8055-related AE, n (%)",[2]; [8],0%
same,"Fatigue: patients with AZD8055-related AE, n (%)",[2]; [9],1 (14) %
same,"Hyperglycaemia: patients with AZD8055-related AE, n (%)",[2]; [9],1 (14) %
same,"Increased ALT: patients with AZD8055-related AE, n (%)",[2]; [9],0%
same,"Increased AST: patients with AZD8055-related AE, n (%)",[2]; [9],0%
same,"Increased GGT: patients with AZD8055-related AE, n (%)",[2]; [9],0%
same,"Nausea: patients with AZD8055-related AE, n (%)",[2]; [9],1 (14) %
same,"Stomatitis: patients with AZD8055-related AE, n (%)",[2]; [9],0%
same,"Fatigue: patients with AZD8055-related AE, n (%)",[2]; [10],0%
same,"Hyperglycaemia: patients with AZD8055-related AE, n (%)",[2]; [10],0%
same,"Increased ALT: patients with AZD8055-related AE, n (%)",[2]; [10],1 (14) %
same,"Increased AST: patients with AZD8055-related AE, n (%)",[2]; [10],0%
same,"Increased GGT: patients with AZD8055-related AE, n (%)",[2]; [10],0%
same,"Nausea: patients with AZD8055-related AE, n (%)",[2]; [10],0%
same,"Stomatitis: patients with AZD8055-related AE, n (%)",[2]; [10],0%
same,"Fatigue: patients with AZD8055-related AE, n (%)",[2]; [11],1 (14) %
same,"Hyperglycaemia: patients with AZD8055-related AE, n (%)",[2]; [11],0%
